In the library only some 10% were active in any assay of this set; here they are far more common.
Diaphorase act: compounds boosting diaphorase resazurin reduction – biochemical, uHTS, resorufin fluorescence, counter-screen for diaphorase-coupled primary assays, primary screen; activation factor at 20 µM; Diaphorase/resazurin coupled assay, 16 min; active compounds read high; 1 = vehicle wells, 0 = NADH-free wells; 190,000 compounds, 0.005% hits; AID 1229, 2008;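 active means diaphorase activity raised at least twofold by the compound at 20 µM; inactive means activation factor below 2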
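Material: Purified diaphorase enzyme from Clostridium kluyveri | Buffer or medium: 50 mM HEPES pH 7.4 with 4.542 mM MgCl2, 0.005% Tween 20 | Times: 16 min enzyme reaction, ambient temperature | Signal: Red resorufin fluorescence at 544/590 nm excitation/emission | Measure: Increased resorufin signal from activators or reducing compounds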
WT yeast gro inh: growth inhibition of WT strain, primary screen, mitochondrial fusion inhibitor project, WT and mutant strains, chemical genetic; mitochondrial fusion phenotypic screen; inhibition, % at 10 µM; 190,000 compounds, 2.1% hits; AID 1362, 2008; in the data active means inhibition above about 58%; tested in S. cerevisiae
PMI act hi M6P: human PMI activators, high substrate, primary screen, biochemical, fluorescence intensity, near-saturating mannose 6-phosphate; AID 1216, 2008; coupled PMI enzyme assay, resazurin fluorescence, 20 min; active compounds read high; 1 = untreated enzyme, 0 = substrate-free blank; activation factor at 20 µM; 190,000 compounds, 0.34% hits;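 active means activation factor of 2 or more at 20 µM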
Target sequence (P34949 whole entry, looked up): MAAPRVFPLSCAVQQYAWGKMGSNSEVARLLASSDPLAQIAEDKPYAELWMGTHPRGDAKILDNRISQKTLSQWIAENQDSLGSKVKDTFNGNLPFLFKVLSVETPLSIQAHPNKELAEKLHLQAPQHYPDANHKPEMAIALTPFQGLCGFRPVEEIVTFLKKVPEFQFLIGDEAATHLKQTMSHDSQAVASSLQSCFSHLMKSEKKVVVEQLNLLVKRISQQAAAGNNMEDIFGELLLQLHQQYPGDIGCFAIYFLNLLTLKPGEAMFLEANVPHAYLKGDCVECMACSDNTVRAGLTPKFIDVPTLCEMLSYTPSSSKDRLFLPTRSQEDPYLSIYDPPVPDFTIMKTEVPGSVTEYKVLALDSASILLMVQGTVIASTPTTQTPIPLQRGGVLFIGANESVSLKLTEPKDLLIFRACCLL
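Test system – human PMI in coupled enzyme assay · Timing – 20 min incubation at room temperature · Detection – Diaphorase-driven resazurin-to-resorufin fluorescence, excitation 544, emission 590 nm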
PMI act: activators of human PMI, primary screen, biochemical, fluorescence intensity, near-Km mannose 6-phosphate. Mannose-6-phosphate isomerase (Homo sapiens), P34949. purified human PMI, coupled resazurin fluorescence, 20 min; active compounds read high; 1 = vehicle control, 0 substrate-free wells. activation factor at 20 µM. 190,000 compounds, 0.005% hits;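 active means activation factor of 2 or more at 20 µM, relative to plate controls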
Lmaj promast: Leishmania major promastigote growth inhibition, primary screen; AID 1063, 2008; 200,000 compounds, 9% hits; inhibition, % at 10 µM; Leishmania major promastigotes, resazurin fluorescence viability; in the data active means inhibition above about 50%;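 further: promastigotes grown with compound for 44 hours at 28 °C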
A number is an active result; n = inactive; x = no result given.

SMILES	Diaphorase act	WT yeast gro inh	PMI act hi M6P	PMI act	Lmaj promast
COC1=C(Nc2ccc(C)cc2)C(=O)c2ccccc2C1=O	n	n	n	n	n
O=C(c1ccccc1)c1ccc(OCCCN2CCCCC2)cc1	n	n	n	n	99
C(=N\N(Cc1ccccc1)c1ccccc1)/c1cccnc1	n	74	n	n	n
Nc1ccc2nc(CN3CCOCC3)[nH]c2c1	n	66	n	n	n
O=C1C(Cl)=C(N2CCCCCC2)C(=O)N1c1ccccc1	n	n	n	n	n
COc1cc(-c2noc(CCCC(=O)NC3CCCCC3)n2)cc(OC)c1OC	n	x	n	n	n
O=C(Oc1cc2oc(=O)c3c(c2cc1Cl)CCCC3)c1cccs1	n	70	n	n	n
O=C(NCCNCc1ccccn1)c1ccco1	n	n	n	n	n
CN(Cc1ccccc1)C(=O)COC(=O)CCNC(=O)c1ccccc1Cl	n	n	n	n	n
CCCS(=O)(=O)c1nc(S(=O)(=O)c2ccc(C)cc2)c(NCCCN(C)C)s1	n	n	n	n	95
COc1ccc(OC)c(-n2nnnc2SCC(=O)Nc2ccccc2N2CCOCC2)c1	n	n	n	n	n
CCn1c(NCc2ccccc2Cl)nc2ccccc21	n	n	n	n	51
Cc1ncc([N+](=O)[O-])n1CC(=O)NC1CCCCC1	n	n	n	n	83
CCN(CCCNC(=O)C1c2ccccc2C(=O)N(CCOC)C1c1ccc(F)cc1)Cc1ccccc1 (stereo not given)	n	n	n	n	99
COc1ccc(NC(=O)c2c(C(F)(F)F)nn(C)c2SCc2ccccc2Cl)cc1	n	n	n	n	n
Cc1ccc(NC(=O)c2ccccc2NC(=O)Cc2ccccc2)cc1	n	n	n	n	n
Nc1[nH]n2c(=O)cc(-c3ccccc3)nc2c1N=Nc1ccc(S(N)(=O)=O)cc1	n	n	n	n	n
Cc1ccc(NC(=O)C2=C(O)CCn3c2nc2ccccc23)cc1	n	n	n	n	57
CC1CCC(C(C)C)C(OC(=O)CSc2nnc(N)s2)C1 (stereo not given)	n	n	n	n	64
CN1CCC(N(C)CC(=O)Nc2ccccc2N2CCOCC2)CC1	n	n	n	n	n
CCCC(C)c1nnc(NC(=O)c2cc(C(=O)OC)cc([N+](=O)[O-])c2)s1 (stereo not given)	n	n	n	n	96.8
COc1ccc(C(C#N)N2N=C(c3ccccc3)CC2c2ccccc2)cc1OC (stereo not given)	n	n	n	n	100
Cc1c(Cl)c([N+](=O)[O-])nn1Cc1ccc(C(=O)N/N=C\c2cccc(Br)c2)o1	n	n	n	n	54.9
O=C1C=C(NCc2ccccc2)c2ccccc2C1=O	n	n	n	n	97
NNC(=O)c1sccc1OCc1ccc(F)cc1	n	n	n	n	n
SMILES	Diaphorase act	WT yeast gro inh	PMI act hi M6P	PMI act	Lmaj promast
CN1CCN(Cn2cc(/C=C/C(=O)c3ccccc3)c3ccccc32)CC1	n	n	n	n	n
COc1cc(C)c(S(=O)(=O)N2CCN=C2c2ccccc2)cc1C	n	n	n	n	94
CC(C)CC(NC(=O)c1ccc(Cl)cc1)C(=O)OCC(=O)c1ccc2c(c1)NC(=O)CO2 (stereo not given)	n	n	n	n	64
CC(C)CC(=O)NC(=S)NCCc1ccccc1	n	n	n	n	n
Brc1ccc2c(c1)OCCOCCOCCOCCOCCO2	n	n	n	n	n
CCOC(=O)N1CCN(C(=O)CN(c2ccccc2)S(C)(=O)=O)CC1	n	n	n	n	n
O=C1CSC(c2ccc(Cl)cc2Cl)N1c1ccccn1 (stereo not given)	n	n	n	n	n
COc1ccc(CNC(=O)C(c2ccc(C)o2)N(C(=O)c2csnn2)c2ccc(C(C)C)cc2)cc1 (stereo not given)	n	n	n	n	n
Cc1ccc(C(NC(=O)NCCCN2CCOCC2)=C(Cl)Cl)cc1F	n	x	n	n	81
